Test results published in publication PMC3862411 (International Journal for Parasitology, Drugs and Drug …, 2012).
Where “and” joins values, the source holds several entries; their conditions need not be identical. Equal values may be shown once. Marks after values point to notes of the source that are not given here.

What was measured:
[1] = assay type: in vivo, lambs; settings: for AUC: area under the concentration vs time curve extrapolated to infinity / Cmax: peak plasma concentration / Tmax: time to peak plasma concentration / t 1/2 el: elimination half-life: mean ± SD, n = 6
In short: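 Six infected lambs per group got test compound intraruminally at 0.2 mg/kg. Heparinized jugular blood was taken before and at 0, 3, 6, 9 h and 1–13 days, spun at 2000g for 20 min, and plasma assayed by fluorescence HPLC. Non-compartmental analysis: Cmax observed; AUC by trapezoidal rule extrapolated to infinity; t½ = ln2/λz; MRT from AUMC/AUC. Mean ± SD; ANOVA or Kruskal–Wallis.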

[2] = Drug concentrations in GI contents and mucosal tissues; assay type: in vivo, lambs; settings: for Drug concentration, abomasal mucosa / Drug concentration, intestinal mucosa: IR 0.2 mg/kg, lambs
In short: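 After intraruminal 0.2 mg/kg test compound, four infected lambs per time point were killed at 0.5, 1 and 2 days. Abomasal and cranial jejunum contents and mucosal tissue were sampled, stored at −20 °C and assayed by validated fluorescence HPLC (C18, 30 °C, ex 365/em 475 nm). Values are in ng/g, mean ± SD, n = 4.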

[3] = tested on: resistant Haemonchus contortus; assay type: in vivo; settings: for Total mass of H. contortus specimens recovered: day 1 and 2 post-treatment, IR 0.2 mg/kg
In short: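 Infected lambs got test compound intraruminally at 0.2 mg/kg, four killed at 0.5, 1 and 2 days. The total H. contortus mass from abomasal contents was washed in 4 °C saline, blotted, weighed and frozen at −20 °C. Drug was measured by fluorescence HPLC (C18, 0.2% acetic acid/methanol/acetonitrile 1.6/60/38.4, 1.5 ml/min, 30 °C, ex 365/em 475 nm). n = 4.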

resistant GI nematodes = assay: Faecal egg count reduction test; assay type: in vivo, GI nematodes in lambs; settings: IR 0.2 mg/kg; for FECRT: 14 days post-treatment vs untreated control; for Mean epg (range), arithmetic mean of eggs per gram of faeces: Day 14 post-treatment
In short: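 Faeces were sampled at day −1 and day 14 after a single intraruminal 0.2 mg/kg dose to naturally infected lambs. Eggs per gram were counted by modified McMaster. FECRT compared arithmetic mean epg of treated versus untreated controls at day 14, with 95% confidence limits per Coles. Counts were compared by Kruskal–Wallis.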

Haemonchus spp. = assay: Adult nematode worm counts and efficacy 14 days post-treatment; assay type: in vivo; settings: abomasum, 14 days post-administration, IR 0.2 mg/kg
In short: (§1)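 Romney Marsh lambs (27.2 ± 4.48 kg), naturally infected with resistant GI nematodes and grazing lucerne/clover pasture, got a single intraruminal dose of test compound at 0.2 mg/kg. Six treated and six untreated lambs were killed by captive bolt at day 14. Abomasal, small and large intestinal contents were counted by WAAVP guidelines. Geometric mean worm burdens gave % efficacy, treated versus untreated.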

Teladorsagia spp. = assay: as above; assay type: in vivo; settings: abomasum, 14 days post-administration, IR 0.2 mg/kg
In short: as §1

Trichostrongylus axei = assay: as above; assay type: in vivo; settings: abomasum, 14 days post-administration, IR 0.2 mg/kg
In short: as §1

[4] = tested on: Trichostrongylus colubriformis; assay: as above; assay type: in vivo; settings: small intestine, 14 days post-administration, IR 0.2 mg/kg
In short: as §1

Cooperia spp. = assay: as above; assay type: in vivo; settings: small intestine, 14 days post-administration, IR 0.2 mg/kg
In short: as §1

Nematodirus spp. = assay: as above; assay type: in vivo; settings: small intestine, 14 days post-administration, IR 0.2 mg/kg
In short: as §1

Trichuris spp. = assay: as above; assay type: in vivo; settings: large intestine, 14 days post-administration, IR 0.2 mg/kg
In short: as §1

mammalian P-gp = settings: in vitro; ref Lespine et al., 2007; cited from earlier work
[5] = sheep, plasma, other: intraruminal, 0.2 mg/kg
[6] = sheep (lambs), abomasal mucosa, other: intraruminal, 0.2 mg/kg

Row | Compound | Time up to which drug was detected in plasma ([1]; lambs, IR 0.2 mg/kg) | AUC: area under the concentration vs time curve extrapolated to infinity ([1]; lambs, IR 0.2 mg/kg, plasma) | Cmax: peak plasma concentration ([1]; lambs, IR 0.2 mg/kg, plasma) | Total mass of H. contortus specimens recovered [3] | FECRT (resistant GI nematodes) | Mean epg (range), arithmetic mean of eggs per gram of faeces (resistant GI nematodes) | Efficacy, Haemonchus spp. (H. contortus) (Haemonchus spp.) | Worm counts (geometric mean), Haemonchus spp. (Haemonchus spp.) | Efficacy, Teladorsagia spp. (Teladorsagia spp.) | Worm counts (geometric mean), Teladorsagia spp. (Teladorsagia spp.) | Efficacy, Trichostrongylus axei (Trichostrongylus axei) | Worm counts (geometric mean), Trichostrongylus axei (Trichostrongylus axei) | Efficacy, Trichostrongylus colubriformis [4] | Worm counts (geometric mean), Trichostrongylus colubriformis [4] | Efficacy, Cooperia spp. (Cooperia spp.) | Worm counts (geometric mean), Cooperia spp. (Cooperia spp.) | Efficacy, Nematodirus spp. (Nematodirus spp.) | Worm counts (geometric mean), Nematodirus spp. (Nematodirus spp.) | Efficacy, Trichuris spp. (Trichuris spp.) | Worm counts (geometric mean), Trichuris spp. (Trichuris spp.) | other results
1 | CC[C@H](C)[C@H]1O[C@]2(CC[C@@H]1C)C[C@@H]1C[C@@H](C/C=C(\C)[C@@H](O[C@H]3C[C@H](OC)[C@@H](O[C@H]4C[C@H](OC)[C@@H](O)[C@H](C)O4)[C@H](C)O3)[C@@H](C)/C=C/C=C3\CO[C@@H]4[C@H](O)C(C)=C[C@@H](C(=O)O1)[C@]34O)O2 [IVM, ivermectin] | up to 8 days post-treatment | 23.6 ± 7.63^a ng d/ml | 9.02 ± 1.47^b ng/ml | 1.02 to 1.38 g | 0% | 4620^a (1860–12480) | 20.1% | 1021 | 99.7% | 5 | 100% | 0 | 99.3% | 6.28 | 98.2% | 3.08 | 99.5% | 4.87 | 100% | 0 | Tmax: time to peak plasma concentration ([1]; lambs, IR 0.2 mg/kg, plasma): 1.06 ± 0.52^a days; t 1/2 el: elimination half-life ([1]; lambs, IR 0.2 mg/kg, plasma): 1.15 ± 0.30^a days; Drug concentration, abomasal mucosa ([2]; 0.5 days post-treatment): 76.5 ± 9.83^a ng/g; Drug concentration, intestinal mucosa ([2]; 0.5 days post-treatment): 198 ± 55.7^a ng/g; Drug concentration, abomasal mucosa ([2]; 1 day post-treatment): 58.2 ± 8.75^a ng/g; Drug concentration, intestinal mucosa ([2]; 1 day post-treatment): 117 ± 26.8^a ng/g; Drug concentration, abomasal mucosa ([2]; 2 days post-treatment): 42.6 ± 4.53^a ng/g; Drug concentration, intestinal mucosa ([2]; 2 days post-treatment): 128 ± 51.4^a ng/g
2 | CO/N=C1\C[C@]2(C[C@@H]3C[C@@H](C/C=C(\C)C[C@@H](C)/C=C/C=C4\CO[C@@H]5[C@H](O)C(C)=C[C@@H](C(=O)O3)[C@]45O)O2)O[C@H](/C(C)=C/C(C)C)[C@H]1C [MXD, moxidectin] | ≤ 13 days post-treatment | 29.5 ± 3.87^a ng d/ml | – | 0.13 to 0.14 g | 86% and 86.8% | 570^b (240–960) | 89.6% | 133 | 100% | 0 | 100% | 0 | 100% | 0 | 100% | 0 | 100% | 0 | 100% | 0 | Plasma mean residence time (MRT) compared to ABM and IVM ([1]; lambs, IR 0.2 mg/kg): significant longer; Cmax [1, 5]: 11.3 ± 2.87 ng/mL; Tmax [1, 5]: 13 h; half-life [1, 5]: 113 h; Concentrations in GI contents and mucosal tissues compared to IVM and ABM ([2]; 2 days post-treatment): significantly lower; concentration at 0.5 days [2, 6]: 65.5 ± 9.74 ng/g; concentration at 1 day [2, 6]: 48.3 ± 12.7 ng/g; concentration at 2 days [2, 6]: 30.1 ± 5.8 ng/g; Drug concentrations recovered within adult H. contortus compared to ABM and IVM ([3]; day 2 post-treatment): lower; Affinity by mammalian P-gp compared to avermectin-type compounds (mammalian P-gp): lower affinity
3 | abamectin [ABM] | up to 8 days post-treatment | 34.8 ± 11.3^a ng d/ml | 13.6 ± 2.64^a ng/ml | 1.13 to 1.50 g | 0% | 4460^a (1200–6000) | 39.7% | 769 | 100% | 0 | 100% | 0 | 100% | 0 | 100% | 0 | 99.8% | 2.32 | 100% | 0 | Tmax: time to peak plasma concentration ([1]; lambs, IR 0.2 mg/kg, plasma): 0.90 ± 0.26^a days; t 1/2 el: elimination half-life ([1]; lambs, IR 0.2 mg/kg, plasma): 1.10 ± 0.25^a days; Drug concentration, abomasal mucosa ([2]; 0.5 days post-treatment): 76.8 ± 11.6^a ng/g; Drug concentration, intestinal mucosa ([2]; 0.5 days post-treatment): 203 ± 11.5^a ng/g; Drug concentration, abomasal mucosa ([2]; 1 day post-treatment): 78 ± 24.2^a ng/g; Drug concentration, intestinal mucosa ([2]; 1 day post-treatment): 152 ± 12.4^a ng/g; Drug concentration, abomasal mucosa ([2]; 2 days post-treatment): 64.6 ± 45.4^ab ng/g; Drug concentration, intestinal mucosa ([2]; 2 days post-treatment): 118 ± 85.9^a ng/g
